# An excerpt weighted towards active compounds, which were near 1.8% of everything screened.
# L929 necroptosis: inhibitors of zVAD-triggered necroptosis, primary screen, L929 cells | AID 1377, 2008 | viability rescue, % at 10 µM | L929 zVAD necroptosis rescue, ATP luminescence, 24 h; with zVAD 60 µM | 0.38% of 220,000 active;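 active = activation, scaled between plate controls, above about 75%, limit read from the data; inactive = activation under that limit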;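 note: 0% = zVAD with DMSO and 100% = DMSO alone without zVAD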
# HSV replic up: enhancers of HSV replication in host cells, fold increase, host cell viability; HSV replication augmentation in cells; maximum fold increase; 0.005% of 220,000 active; AID 1956, 2009; in the data active = maximum fold increase above about 1.5; inconclusive = no clear call, values can overlap the other calls; tested in PC3 cells
# Autophagy HCS: autophagy modulators in MEF cells, primary screen, imaging, high-content, MEF GFP-LC3 | calls only at 10 µM (by protocol) | MEF GFP-LC3 puncta imaging; test concentration mostly 10 µM | 0.98% of 190,000 active;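 active = percentage of spot-positive cells more than 3 SD above its plate mean, without a fluorescence outlier flag or 80% toxicity; inconclusive = no clear call, values can overlap the other calls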;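 note: spot-positive cell cutoff set from DMSO-treated cells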
# Furin inh: human furin inhibitors, primary screen, biochemical, fluorescence intensity; P09958; purified furin, fluorogenic substrate cleavage; inhibition, % at 20 µM or 30 µM; 0.061% of 220,000 active; AID 463115, 2010; in the data active = inhibition above about 25%
# Target sequence (P09958 108-714 limits assumed): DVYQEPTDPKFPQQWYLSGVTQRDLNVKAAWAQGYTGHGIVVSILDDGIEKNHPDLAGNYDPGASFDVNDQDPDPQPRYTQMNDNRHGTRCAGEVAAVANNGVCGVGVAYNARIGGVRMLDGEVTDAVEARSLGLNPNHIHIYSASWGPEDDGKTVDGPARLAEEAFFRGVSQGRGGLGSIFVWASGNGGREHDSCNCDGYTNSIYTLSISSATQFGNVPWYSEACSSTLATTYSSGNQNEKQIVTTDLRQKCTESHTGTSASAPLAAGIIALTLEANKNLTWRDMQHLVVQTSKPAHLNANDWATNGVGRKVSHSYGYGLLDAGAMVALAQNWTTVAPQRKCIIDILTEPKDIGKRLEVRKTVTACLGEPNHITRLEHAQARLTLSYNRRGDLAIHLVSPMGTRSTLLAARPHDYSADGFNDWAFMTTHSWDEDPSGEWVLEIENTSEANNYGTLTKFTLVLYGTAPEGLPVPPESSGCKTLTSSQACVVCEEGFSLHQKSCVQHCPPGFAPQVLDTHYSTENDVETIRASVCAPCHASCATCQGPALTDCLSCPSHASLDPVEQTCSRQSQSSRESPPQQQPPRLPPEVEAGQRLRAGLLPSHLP
# TNF death inh: inhibitors of TNF-alpha triggered necroptosis, primary screen, cell-based, Jurkat FADD-/-, single concentration. Jurkat FADD-/- TNF necroptosis rescue, ATP luminescence, 24 h; 0 = TNF only, 100 = no-TNF cells. 0.068% of 220,000 active. activation (protection from cell death), % at 10 µM;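 active = activation, meaning protection from cell death, of at least 50% relative to plate controls; inactive = activation below 50%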;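 note: necroptosis triggered by 40 ng/mL TNF-alpha added together with compound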
# Dynein transport: inhibitors of GR-EGFP nuclear translocation, primary screen, dynein cargo transport inhibitor project, imaging, high-content, 3617.4 mouse cells; 0.47% of 220,000 active; test concentration mostly 20 µM; stimulated with dexamethasone, 1 µM; active compounds read low; z-score, hits read low;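 active = plate z-score of nuclear minus cytoplasmic receptor signal below a set negative limit, without overly bright fluorescence or cell loss, cut at about -3.5 in these data, passing the limit was not always enough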;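 note: z-score of nuclear minus cytoplasmic ring GR-EGFP intensity difference per well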
#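 Buffer or medium: tet-free, stripped-serum medium; Also added: dexamethasone, 1.0 µM final; Technique: high-content fluorescence imaging after fixation; Times: 48 h induction, 1 h compound, 30 min dex at 37 °C; Read-out: per-cell GR-EGFP intensity, nucleus versus surrounding cytoplasmic ring, well-averaged.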
# * marks the source's active call; other numbers are inactive results; i = inactive; ? = inconclusive; nt = no result given; + = active, no number.
SMILES,L929 necroptosis,HSV replic up,Autophagy HCS,Furin inh,TNF death inh,Dynein transport
Cc1[nH]nc2c1C(c1cc(Br)cs1)C(C#N)=C(N)O2 (stereo not given),-0.9,i,i,-23.3,-4.9,0.725
Cc1cccc(COc2ncnc3nc[nH]c23)c1,1.3,i,i,-19.3,0.5,0.799
CCN(CC)c1cc(C)c(C#N)c2nc3ccccc3n12,-0.6,i,nt,-10.6,-3.0,0.998
O=C1CCC(C(=O)NCCCn2ccnc2)N1 (stereo not given),3.4,i,+,-4.2,-0.7,2.18
CC(C)c1ccc2c(c1)C1(NN=C(c3ccccc3)S1)C(=O)N2 (stereo not given),1.2,i,+,4.1,-10.5,-1.98
CCCNC(=O)COC(=O)/C(C#N)=C/c1cc(C)n(CCC)c1C,1.4,i,i,-8.0,0.3,-0.0308
C=CCN(c1ccccc1)S(=O)(=O)c1ccc(Cl)c(C(=O)OCC(=O)c2[nH]c(C)c(C(C)=O)c2C)c1,0.0,i,i,-4.1,1.4,0.689
Cc1c(NC(=O)c2ccc(Cl)c(S(=O)(=O)N3CCOCC3)c2)c(=O)n(-c2ccccc2)n1C,0.8,i,i,29.7*,-1.3,-0.567
Cc1cccc(C(=O)Nc2ccc(O)c3c(=O)cc(-c4ccccc4Cl)oc23)c1,1.2,i,+,-14.4,0.7,0.0464
Cc1c(NC(=O)c2cc(C3CC3)on2)c(=O)n(-c2ccccc2)n1C,0.1,i,+,-15.3,1.1,-0.602
O=C(CSc1ccc(-c2ccccc2)nn1)c1cccs1,1.4,i,+,-24.0,0.3,1.48
COc1ccc(Cl)cc1N(CC(=O)N(C)C)S(=O)(=O)c1ccc(C)c([N+](=O)[O-])c1,-1.8,i,i,-20.4,-0.3,-0.533
CCc1ccc2[nH]c(=O)c(CN(CCN(CC)CC)C(=O)Nc3ccccc3OC)cc2c1,-0.4,i,+,-18.8,-4.4,-0.602
COC(=O)c1sccc1NC(=S)N1CCN(c2cccc(C)c2C)CC1,0.3,i,i,-13.7,1.3,-1.19
O=C(NC(=S)NC1CCCc2ccccc21)c1ccco1 (stereo not given),-1.1,i,+,-22.2,-0.9,-0.0233
CC(=O)c1ccc(N2CCN(C(C)C(=O)NC3CCCc4ccccc43)CC2)cc1 (stereo not given),0.0,i,i,-10.5,1.8,0.0697
NC(=O)c1ccc(-n2nnnc2SCc2ccccc2)cc1,0.8,i,i,-25.4,0.4,0.0523
CCOc1ccc(NC(=S)Nc2ccc3nsnc3c2)cc1,0.6,i,i,-12.5,-0.4,0.455
Cc1c(NC(=O)c2cc(-c3ccccc3)on2)c(=O)n(-c2ccccc2)n1C,0.5,i,i,-3.2,-0.2,0.442
Cc1cc(C)n(C(=O)COc2ccccc2[N+](=O)[O-])n1,0.5,i,nt,-19.6,0.9,0.0469
COc1cc(-c2cc(C(=O)Nc3ccc(S(=O)(=O)NCc4ccco4)cc3)c3ccccc3n2)cc(OC)c1OC,4.9,i,+,-5.0,-1.6,-0.621
CC(=O)N1N=C(c2ccco2)CC1c1cccs1 (stereo not given),-0.1,i,i,-13.5,-3.1,-0.231
COCCNc1nnnc2c1sc1nc(N3CCOCC3)c3c(c12)CCCC3,1.4,i,i,-16.5,-1.1,-0.324
O=C(NCc1ccccn1)c1cccc(NS(=O)(=O)c2ccccc2F)c1,nt,i,i,-21.4,0.4,3.15
Cc1nc(NC(=O)CSc2nnc(N)s2)c(Cl)cc1Cl,0.7,i,i,-16.3,0.0,0.0968
SMILES,L929 necroptosis,HSV replic up,Autophagy HCS,Furin inh,TNF death inh,Dynein transport
N#Cc1c(-c2ccccc2)cc(C2CC2)nc1SCC(=O)c1cccs1,0.0,nt,+,-9.2,-2.7,0.323
COCc1cc(=O)[nH]c(Nc2nc3ccc(C)cc3o2)n1,55.5,i,+,-15.4,-4.0,0.919
NS(=O)(=O)c1ccc(N/C=C\C(=O)c2ccc(F)cc2)cc1,0.6,i,i,-15.1,-1.7,-0.377
COc1ccc(-c2[nH]ncc2CN(C)CC2CCCCO2)cc1F (stereo not given),0.2,i,+,-13.3,1.9,0.0353
CSc1nc(C)c(Cc2ccccc2)c(=O)[nH]1,2.8,i,i,-15.3,0.5,-0.0917
CCC(=O)NC(c1cccs1)c1cc(Cl)c2cccnc2c1O (stereo not given),8.5,i,+,-3.4,-12.7,-0.0915
COC(=O)c1ccc(NC(=O)CN2CCN(c3ccc(Cl)cc3)CC2)cc1,0.2,i,+,-11.4,2.9,-0.0622
COc1ccc2nc(NC(=O)C3CCN(S(=O)(=O)c4cccc5nsnc45)CC3)sc2c1,77.2*,i,i,-10.7,-5.5,-1.3
O=C(Nc1ccc(O)c2c(=O)cc(-c3ccccc3Cl)oc12)c1cccc(Cl)c1,3.3,i,i,-17.8,2.0,0.0434
Cc1ccc(-c2nn3c(C)nnc3c3ccccc23)cc1S(=O)(=O)N1CCN(CCO)CC1,-0.3,i,+,-25.4,-12.7,0.179
CCCc1nc(SCC(=O)N2CCC(Cc3ccccc3)CC2)c2c(=O)n(C)c(=O)n(C)c2n1,-0.2,i,nt,-9.0,-9.0,-0.249
O=C1Nc2ccc(Br)cc2C12NNc1ccccc1O2 (stereo not given),2.4,i,+,-10.7,-1.4,0.354
Cc1ccc(C(=O)N/C(=C\c2ccc(-c3cc(Cl)ccc3Cl)o2)C(=O)NCc2cccnc2)cc1,0.0,nt,i,-1.3,-5.9,-0.549
Cc1ccc2nc(NC(=O)CCNS(=O)(=O)c3ccc(Br)s3)sc2c1,8.3,i,+,-24.1,11.5,0.112
COc1ccc(Cl)c(N2CCN(CCCNC(=O)Nc3ccc(C)cc3)CC2)c1,0.0,nt,+,-8.5,3.2,0.637
CCOC(=O)c1ccc(NC(=O)c2cccc(C)c2[N+](=O)[O-])cc1,33.0,i,i,-10.9,4.6,1.78
CCOc1ccc(C(=O)NCC(=O)OCC(=O)N2CCCC2)cc1,2.1,i,i,-20.1,-0.3,0.0684
CN(C)CCCN(C(=O)c1cccs1)c1nc(-c2ccccc2)cs1,-0.3,i,+,-10.9,-1.0,0.433
COc1ccc(C(=O)Nc2ccc(-c3ccc(C)o3)cc2)cc1S(=O)(=O)N1CCOCC1,83.8*,i,i,-18.3,-11.2,-0.0257
N#C/C(=C\C1=C(N2CCOCC2)C(=C\c2ccc(Cl)cc2)/CC1)C(=O)Nc1ccccc1F,nt,i,+,-14.6,-8.8,1.46

# Compound activity as filed in PubChem.
